# Test results reported in ChEMBL document CHEMBL4041491, “Imidazo[1,2-a]pyrazin-8-amine core for the design of new adenosine receptor antagonists: Structural exploration to target the A3 and A2A subtypes” (Eur J Med Chem, 2017).
# Activity calls are given as the source filed them. No cut-off for these calls is given here.
# Tests used:
# [1] = target: T1, Adenosine receptor A2b (Homo sapiens) (UniProt P29275); test: Antagonist activity at human A2B receptor expressed in CHO cells assessed as inhibition of NECA-stimulated cAMP production at 1 uM by [3H]cAMP competition binding based scintillation counting method relative to control; assay type: functional, cell-based
# T1 sequence (whole entry): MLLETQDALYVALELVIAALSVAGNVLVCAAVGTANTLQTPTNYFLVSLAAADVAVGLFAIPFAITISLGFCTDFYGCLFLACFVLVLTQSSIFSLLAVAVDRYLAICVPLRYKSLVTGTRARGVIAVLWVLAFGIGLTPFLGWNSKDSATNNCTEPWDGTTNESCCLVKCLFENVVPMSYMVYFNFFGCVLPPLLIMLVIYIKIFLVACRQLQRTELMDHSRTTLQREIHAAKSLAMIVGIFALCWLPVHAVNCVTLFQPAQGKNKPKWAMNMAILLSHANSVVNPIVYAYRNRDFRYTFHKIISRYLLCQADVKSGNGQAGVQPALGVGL
# In short: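 Transfected CHO cells (1 × 10^6/assay) in buffered saline pH 7.4 with adenosine deaminase 2 IU/ml and Ro 20-1724, preincubated 10 min at 37 °C. Test compound at 1 μM against 200 nM NECA-stimulated cAMP. TCA stop, ether extraction, cAMP measured by [3H]cAMP competition binding to bovine adrenal binding protein. Result given as percent inhibition.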
# Adenosine receptor A3 [2] = target: T2, Adenosine receptor A3 (Homo sapiens, UniProt P0DMS8); test: Displacement of [125I]AB-MECA from human adenosine A3 receptor expressed in CHO cell membranes at 1 uM after 120 mins by scintillation counting method relative to control
# T2 sequence (P0DMS8 whole entry, looked up): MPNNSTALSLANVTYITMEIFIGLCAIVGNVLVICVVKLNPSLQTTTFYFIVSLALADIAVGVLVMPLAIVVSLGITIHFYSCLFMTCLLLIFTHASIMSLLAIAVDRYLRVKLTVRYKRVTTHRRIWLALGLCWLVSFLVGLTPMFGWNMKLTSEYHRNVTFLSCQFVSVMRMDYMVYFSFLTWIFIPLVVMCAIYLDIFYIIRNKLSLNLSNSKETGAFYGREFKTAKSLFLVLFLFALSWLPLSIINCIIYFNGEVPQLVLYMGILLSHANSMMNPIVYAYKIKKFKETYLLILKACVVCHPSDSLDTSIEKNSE
# Adenosine receptor A2a [3] = target: T3, Adenosine receptor A2a (Homo sapiens, UniProt P29274); test: Displacement of [3H]ZM241385 from human adenosine A2A receptor expressed in CHO cell membranes after 60 mins by scintillation counting method
# T3 sequence (P29274 whole entry): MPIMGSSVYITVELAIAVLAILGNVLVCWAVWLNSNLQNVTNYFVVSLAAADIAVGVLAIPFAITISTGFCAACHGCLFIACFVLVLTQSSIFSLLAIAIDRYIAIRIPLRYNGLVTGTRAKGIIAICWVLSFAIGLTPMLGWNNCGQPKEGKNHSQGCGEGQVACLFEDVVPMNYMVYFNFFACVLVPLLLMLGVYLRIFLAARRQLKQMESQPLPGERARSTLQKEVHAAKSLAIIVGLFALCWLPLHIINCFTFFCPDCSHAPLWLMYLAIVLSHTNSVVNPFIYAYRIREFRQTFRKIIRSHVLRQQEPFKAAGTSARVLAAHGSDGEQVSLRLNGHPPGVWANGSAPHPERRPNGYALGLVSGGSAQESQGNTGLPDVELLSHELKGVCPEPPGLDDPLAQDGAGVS
# In short: (§1)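 hA2A CHO membranes (50 µg protein) with 1 nM [3H]ZM241385 in 50 mM Tris HCl, 10 mM MgCl2, pH 7.4, 60 min at 4 °C. Six to eight antagonist concentrations, or 1 µM for percent inhibition. Nonspecific binding with 1 µM ZM241385. Ki via Cheng–Prusoff, four assays in duplicate, means ± SEM.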
# Adenosine receptor A1 = target: T4, Adenosine receptor A1 (Homo sapiens, UniProt P30542); test: Displacement of [3H]DPCPX from human adenosine A1 receptor expressed in CHO cell membranes after 120 mins by scintillation counting method
# T4 sequence (P30542 whole entry): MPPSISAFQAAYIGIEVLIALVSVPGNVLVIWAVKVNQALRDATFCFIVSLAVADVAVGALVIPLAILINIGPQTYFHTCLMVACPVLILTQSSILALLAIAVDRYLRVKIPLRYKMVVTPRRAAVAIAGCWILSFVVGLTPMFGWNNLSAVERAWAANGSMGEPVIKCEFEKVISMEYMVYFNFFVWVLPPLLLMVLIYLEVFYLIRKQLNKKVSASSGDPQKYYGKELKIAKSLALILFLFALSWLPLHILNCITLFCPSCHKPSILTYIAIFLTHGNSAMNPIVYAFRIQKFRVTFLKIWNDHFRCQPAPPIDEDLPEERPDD
# In short: (§2)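 hA1 CHO membranes (50 µg protein) with 1 nM [3H]DPCPX in 50 mM Tris HCl pH 7.4, 120 min at 25 °C. Six to eight antagonist concentrations, or 1 µM for percent inhibition. Nonspecific binding with 1 µM DPCPX. Ki via Cheng–Prusoff, four assays in duplicate, means ± SEM.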
# [4] = target: T5, Adenosine receptor A3 (Rattus norvegicus) (UniProt P28647); test: Displacement of [125I]AB-MECA from rat adenosine A3 receptor expressed in HEK293 cell membranes at 1 uM after 120 mins by scintillation counting method relative to control
# T5 sequence (whole entry): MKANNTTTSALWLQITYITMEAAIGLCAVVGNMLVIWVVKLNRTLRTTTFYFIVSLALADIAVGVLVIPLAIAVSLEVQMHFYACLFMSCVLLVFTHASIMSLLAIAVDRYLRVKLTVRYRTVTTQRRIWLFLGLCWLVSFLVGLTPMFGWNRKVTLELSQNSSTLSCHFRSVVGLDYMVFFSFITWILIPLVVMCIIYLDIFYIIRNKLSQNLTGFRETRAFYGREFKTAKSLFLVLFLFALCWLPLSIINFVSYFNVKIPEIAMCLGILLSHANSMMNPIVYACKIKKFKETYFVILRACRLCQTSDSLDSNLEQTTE
# In short: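 rA3 receptor in HEK293 membranes (10 μg protein), 0.5 nM [125I]AB-MECA, 50 mM Tris–HCl, 10 mM MgCl2, 1 mM EDTA, pH 7.4, 120 min at 25 °C. Nonspecific binding with 1 μM AB-MECA; filtration and scintillation counting. Percent inhibition of specific binding at 1 µM.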
# Hippocampus [5] = test: Anti-ischemic activity in Wistar rat hippocampal slices assessed as latency time for 30 mins oxygen-glucose deprivation-induced occurrence of anoxic depolarization at 200 nM by electrophysiology method (reference value: 6.3 +/- 0.3 min)
# Hippocampus [6] = test: Anti-ischemic activity in Wistar rat hippocampal slices assessed as peak amplitude of 30 mins oxygen-glucose deprivation-induced anoxic depolarization at 200 nM by electrophysiology method (reference value: -7.5 +/- 1.2 mV); assay type: functional
# In short: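 Rat hippocampal slices, extracellular d.c. recording in CA1 stratum radiatum. 30-min OGD, then reperfusion with oxygenated glucose aCSF. Compound at 200 nM, diluted from DMSO stock into aCSF, applied 15 min before, during and 5 min after OGD. AD latency in min from OGD onset; amplitude in mV at peak negativity. Mean ± SEM, n slices.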
# Hippocampus [7] = test: Anti-ischemic activity in Wistar rat model of 7 mins oxygen-glucose deprivation-induced cerebral ischemia assessed as recovery of fEPSP amplitude in CA1 region of hippocampal slices at 200 nM incubated for 15 mins prior to induction of oxygen-glucose deprivation and maintained during entire period of oxygen-glucose deprivation/reoxygenation subsequent incubation for 5 mins after OGD insult measured up to 15 mins by electrophysiology method; assay type: functional, tissue-based
# In short: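 Rat hippocampal slices, CA1 stratum radiatum stimulated (80 μs, 0.066 Hz) at 40–50% of maximal fEPSP. Compound at 200 nM in aCSF, DMSO ≤0.05%, applied 15 min before, during and 5 min after 7-min OGD, then reperfusion in oxygenated aCSF. fEPSP amplitude expressed as % of mean over the 5 min before OGD.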
# Adenosine receptor A3 [8] = target: T2, Adenosine receptor A3; test: Antagonist activity at human A3 receptor expressed in CHO cells assessed as inhibition of CI-IB-MECA-mediated inhibition of cAMP production by [3H]cAMP competition binding based scintillation counting method; assay type: cell-based
# In short: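 hA3-transfected CHO cells (1 × 10^6/assay) in buffered saline pH 7.4 with adenosine deaminase and Ro 20-1724, preincubated 10 min at 37 °C. Antagonism of 100 nM Cl-IB-MECA inhibition of 1 µM forskolin-stimulated cAMP. cAMP measured by [3H]cAMP protein-binding assay. IC50 by sigmoid nonlinear regression, four independent experiments in triplicate, means ± SEM.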
# Adenosine receptor A2a [9] = target: T3, Adenosine receptor A2a; test: Displacement of [3H]ZM241385 from human adenosine A2A receptor expressed in CHO cell membranes at 1 uM after 60 mins by scintillation counting method relative to control; in short: as §1
# [10] = target: T6, Adenosine receptor A1 (Homo sapiens) (UniProt P30542); test: Displacement of [3H]DPCPX from human adenosine A1 receptor expressed in CHO cell membranes at 1 uM after 120 mins by scintillation counting method relative to control; in short: as §2
# T6 sequence (whole entry): T4 sequence (P30542 whole entry)
# Adenosine receptor A3 [11] = target: T2, Adenosine receptor A3; test: Displacement of [125I]AB-MECA from human adenosine A3 receptor expressed in CHO cell membranes after 120 mins by scintillation counting method
# In short: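 hA3 CHO membranes (50 µg protein) with 0.5 nM [125I]AB-MECA in 50 mM Tris HCl, 10 mM MgCl2, 1 mM EDTA, pH 7.4, 120 min at 4 °C. Six to eight ligand concentrations, or 1 µM for percent inhibition. Nonspecific binding with 1 µM AB-MECA; GF/B filtration. Ki by Cheng–Prusoff, four assays in duplicate, means ± SEM.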
structure (smiles),measurement,setting,value
Nc1nc(Br)cn2cc(-c3ccco3)nc12,inhibition,[1],29%
same,inhibition,Adenosine receptor A3 [2],28%
same,Ki,Adenosine receptor A2a [3],265 nM
same,Ki,Adenosine receptor A1,210 nM
Nc1nc(-c2ccco2)cn2cc(-c3ccco3)nc12,inhibition,[1],30%
same,inhibition,Adenosine receptor A3 [2],38%
same,Ki,Adenosine receptor A2a [3],854 nM
same,Ki,Adenosine receptor A1,316 nM
O=C(Nc1nc(-c2ccccc2)cn2cc(-c3ccccc3)nc12)c1cccnc1,inhibition,[1],3%
same,inhibition,[4],2%
same,Time,Hippocampus [5],8.2 min
same,Activity,Hippocampus [6],-7.1 mV
same,Activity,Hippocampus [7],Active
same,IC50,Adenosine receptor A3 [8],172 nM
same,inhibition,Adenosine receptor A2a [9],1%
same,inhibition,[10],11%
same,Ki,Adenosine receptor A3 [11],54 nM
Nc1nc(-c2ccccc2)cn2cc(-c3ccco3)nc12,inhibition,[1],10%
same,inhibition,Adenosine receptor A3 [2],21%
same,Ki,Adenosine receptor A2a [3],520 nM
same,Ki,Adenosine receptor A1,143 nM
